Assay [1] has as its target T1, Peroxisome proliferator-activated receptor alpha (Homo sapiens, UniProt Q07869).
T1 sequence (Q07869 whole entry): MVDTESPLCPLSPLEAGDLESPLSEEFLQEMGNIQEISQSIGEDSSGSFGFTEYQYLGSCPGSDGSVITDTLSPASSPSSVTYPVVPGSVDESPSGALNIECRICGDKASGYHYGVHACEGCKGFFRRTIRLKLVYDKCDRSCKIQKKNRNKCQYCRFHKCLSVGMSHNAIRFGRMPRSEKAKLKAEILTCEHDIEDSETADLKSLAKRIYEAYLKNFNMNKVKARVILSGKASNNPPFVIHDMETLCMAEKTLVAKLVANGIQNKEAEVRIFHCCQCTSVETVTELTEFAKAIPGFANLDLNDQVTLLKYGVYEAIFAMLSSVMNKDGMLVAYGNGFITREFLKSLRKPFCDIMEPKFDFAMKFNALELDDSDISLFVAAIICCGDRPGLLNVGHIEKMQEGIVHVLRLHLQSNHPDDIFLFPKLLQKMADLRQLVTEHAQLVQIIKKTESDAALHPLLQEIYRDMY
Description: Transactivation of GAL4-fused human PPARalpa LBD expressed in human HepG2 cells after 20 hrs by luciferase reporter gene assay. The assay is classed as cell-based. For orientation: A reporter such as luciferase makes a cellular process visible.

For assay [2], the target named is T2, Peroxisome proliferator-activated receptor delta (Homo sapiens, UniProt Q03181).
T2 sequence (Q03181 whole entry): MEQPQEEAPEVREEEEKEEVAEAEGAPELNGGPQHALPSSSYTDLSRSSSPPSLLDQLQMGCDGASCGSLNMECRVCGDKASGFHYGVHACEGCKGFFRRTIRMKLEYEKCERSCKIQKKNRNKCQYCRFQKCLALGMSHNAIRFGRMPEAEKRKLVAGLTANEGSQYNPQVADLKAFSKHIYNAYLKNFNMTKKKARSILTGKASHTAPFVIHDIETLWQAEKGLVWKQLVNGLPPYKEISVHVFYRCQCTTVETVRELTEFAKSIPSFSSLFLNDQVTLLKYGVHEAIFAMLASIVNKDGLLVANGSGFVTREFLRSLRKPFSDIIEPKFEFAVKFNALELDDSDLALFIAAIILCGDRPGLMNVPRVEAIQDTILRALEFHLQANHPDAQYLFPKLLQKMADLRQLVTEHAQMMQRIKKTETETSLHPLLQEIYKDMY
Description: Binding affinity to PPARdelta (unknown origin) assessed as kinetic dissociation constant by SPR assay. For orientation: Surface plasmon resonance follows binding to a sensor surface in real time, without labels.

The target in assay [3] is T3, Bile acid receptor (Homo sapiens) (UniProt Q96RI1).
T3 sequence (whole entry): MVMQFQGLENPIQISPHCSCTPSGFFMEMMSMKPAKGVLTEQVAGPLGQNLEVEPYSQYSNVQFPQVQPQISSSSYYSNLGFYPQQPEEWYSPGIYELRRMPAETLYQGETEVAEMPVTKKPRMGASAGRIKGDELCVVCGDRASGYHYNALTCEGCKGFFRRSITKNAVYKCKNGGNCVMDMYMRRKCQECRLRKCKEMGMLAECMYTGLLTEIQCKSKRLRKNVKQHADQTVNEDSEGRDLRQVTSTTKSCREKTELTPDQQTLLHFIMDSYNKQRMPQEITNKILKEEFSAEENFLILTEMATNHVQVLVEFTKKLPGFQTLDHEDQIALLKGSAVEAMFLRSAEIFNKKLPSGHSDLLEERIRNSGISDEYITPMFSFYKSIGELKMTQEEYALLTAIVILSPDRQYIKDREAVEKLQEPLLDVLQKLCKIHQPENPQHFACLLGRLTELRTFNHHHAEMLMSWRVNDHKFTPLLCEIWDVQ
Description: Agonist activity at GAL4-fused human FXR LBD expressed in human HepG2 cells up to 2 uM after 20 hrs by luciferase reporter gene assay. The assay is classed as cell-based. The essentials:
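HepG2 in MEM/10% FBS, calcium-phosphate co-transfection 24 h after seeding with GAL4-FXR-LBD (30 ng), pGAL5TKpGL3 luciferase reporter (100 ng) and pCMVβgal (250 ng); 4 h later, 20 h ligand exposure in triplicate. Luciferase normalized to β-galactosidase (ONPG); efficacy as % of maximal fold induction of chenodeoxycholic acid reference; tested up to 2 μM.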

In assay [4] the target is T4, Peroxisome proliferator-activated receptor alpha (Homo sapiens) (UniProt Q07869).
T4 sequence (whole entry): T1 sequence (Q07869 whole entry)
Description: Agonist activity at PPARalpha in human HepG2 cells assessed as increase in CAC protein expression level at 1 uM after 48 hrs by Western blot method. The assay is classed as cell-based. The gist of the method:
(§1)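 HepG2 serum-depleted 24 h, then treated 48 h with 1 μM compound (Wy-14,643 at 50 μM as reference). Nitrocellulose immunoblots probed for CAC, CPT1 or PPARα with β-actin loading control, chemiluminescent detection; band densitometry expressed as fold change versus untreated cells; three independent experiments.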
A general note: In western blotting, separated proteins are transferred to a membrane and probed.

Assay [5] has as its target T5, Peroxisome proliferator-activated receptor gamma (Homo sapiens, UniProt P37231).
T5 sequence (P37231 whole entry): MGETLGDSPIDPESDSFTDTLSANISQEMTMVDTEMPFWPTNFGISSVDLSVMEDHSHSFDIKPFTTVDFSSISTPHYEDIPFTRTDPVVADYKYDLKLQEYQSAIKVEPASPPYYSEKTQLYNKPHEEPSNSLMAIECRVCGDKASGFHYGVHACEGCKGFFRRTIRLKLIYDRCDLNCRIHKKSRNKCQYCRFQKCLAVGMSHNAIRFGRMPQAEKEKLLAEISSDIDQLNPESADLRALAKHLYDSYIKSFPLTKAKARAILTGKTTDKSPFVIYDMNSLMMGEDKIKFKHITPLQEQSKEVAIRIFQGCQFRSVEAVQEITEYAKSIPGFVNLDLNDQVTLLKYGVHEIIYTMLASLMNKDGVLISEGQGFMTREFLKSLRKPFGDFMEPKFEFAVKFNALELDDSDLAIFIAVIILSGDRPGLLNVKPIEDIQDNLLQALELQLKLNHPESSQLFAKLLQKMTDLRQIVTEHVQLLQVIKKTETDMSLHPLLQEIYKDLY
Description: Binding affinity to PPARgamma (unknown origin) assessed as thermodynamic dissociation constant by SPR assay. As to conditions: read-out: Kd.

Assay [6] deals with T4, Peroxisome proliferator-activated receptor alpha (Homo sapiens). Description: Agonist activity at PPARalpha in human HepG2 cells assessed as increase in CPT1 protein expression level at 1 uM after 48 hrs by Western blot method. The assay is classed as cell-based. The gist of the method:
as §1

For assay [7] the target is unchanged. The experiment in a line: Agonist activity at PPARalpha in human HepG2 cells assessed as increase in mitochondrial mass at 1 uM by CellLight Mitochondria-GFP staining based fluorescent microscopic method relative to control. The class given is cell-based. The gist of the method:
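Serum-free HepG2 at 60% confluence transduced with Mitochondria-GFP BacMam 2.0 (50 particles/cell) and given 1 μM compound or 50 μM Wy-14,643 for 24 h. Imaged at 20x with GFP filters (ex 485/em 535 nm); separately, SDS/Tris pH 7.5 lysates read at ex 475, em 500-550 nm. Mean ± SD of three experiments, ANOVA/Bonferroni.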

The target of assay [8] is T5, Peroxisome proliferator-activated receptor gamma. The experiment in a line: Transactivation of GAL4-fused human PPARgamma LBD expressed in human HepG2 cells after 20 hrs by luciferase reporter gene assay. The class given is cell-based.
Assay [9] has the same target. The experiment in a line: Binding affinity to PPARgamma (unknown origin) assessed as kinetic dissociation constant by SPR assay.

Data on two molecules can be found in ChEMBL document CHEMBL4007396, “New diphenylmethane derivatives as peroxisome proliferator-activated receptor alpha/gamma dual agonists endowed with anti-proliferative effects and mitochondrial activity” (Eur J Med Chem, 2017).

Activity calls are given as the source filed them. The rule behind the calls is not given here.

Usually EC50 stands for the concentration that produces a half-maximal response. A lower EC50 goes with an effect from little substance. `C[C@H](Oc1ccc(Cc2ccc(OCc3coc(-c4ccccc4)n3)cc2)cc1)C(=O)O`: the figures for the EC50 in [1] and in [8] were 46 nM and 300 nM, respectively. Further, the Kd result in assay [2] was “Not Active”; in assay [5], 4.9 nM; in assay [9], 0.099 s⁻¹. Besides, in assay [3], the result was inactive. The outcome in [4] and in [6] was Active. Also, in [7], the Activity was 30%.
As to `C[C@@H](Oc1ccc(Cc2ccc(OCc3coc(-c4ccccc4)n3)cc2)cc1)C(=O)O`, the EC50 in [1] amounted to 42 nM; in [8], 280 nM. In addition, the Kd entry in assay [2] is “Not Active”; in [5], 3.7 nM; in assay [9], 0.095 s⁻¹. For the same molecule, the outcome in assay [3] was inactive. For the same molecule, the outcome in assay [4] and in [6] was Active. The Activity in assay [7] turned out to be 30%.
